One experiment relates to Vero. The experiment in a line: Cytotoxicity against african green monkey Vero cells. In kind it is cell-based. As to conditions: Chlorocebus sabaeus. In a few lines: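 Vero cells (ATCC CCL-81) tested in the CellTiter 96 aqueous nonradioactive cell proliferation assay. Maximum (100%) cytotoxicity set by lysing cells with sodium dodecyl sulfate. IC50 defined as the reciprocal dilution giving 50% inhibition of the Vero cells.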

A short description of experiment [1]: Selectivity index, ratio of IC50 for african green monkey Vero cells to MIC for Mycobacterium tuberculosis H37Rv. In kind it is functional. In short, it runs like this: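 Calculated as Vero IC50 (CellTiter 96 aqueous assay, ATCC CCL-81 cells) divided by the H37Rv MIC (microplate Alamar Blue, ≥90% inhibition relative to untreated cultures).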
Experiment [2] has as its system Mycobacterium tuberculosis. The experiment in a line: Antitubercular activity against Mycobacterium tuberculosis H37Rv by microplate alamar blue assay. It counts as functional. In a few lines: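 M. tuberculosis H37Rv (ATCC 27294) tested in the microplate Alamar Blue assay with fluorescence read-out. MIC taken as the lowest drug concentration giving ≥90% inhibition relative to untreated cultures.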

The values below come from ChEMBL document CHEMBL1151170, “Mycobacterium tuberculosis growth inhibition by constituents of Sapium haematospermum” (J Nat Prod, 2004).

Values after ≈ are worked out from the molar mass of the structure shown.

Turning to `C=C[C@@]1(C)C=C2CC[C@H]3C(C)(C)C(=O)C[C@@H](O)[C@@]3(C)[C@H]2C[C@H]1O` [LECHERONOL A], the half-inhibitory concentration (IC50) in the experiment on Vero was determined as 105 µg/mL (≈ 329 µM). In addition, the Ratio in experiment [1] was 26.2. Moreover, in experiment [2], the MIC was 4 µg/mL (≈ 12.6 µM).

The compound `C[C@@H]1CC[C@]2(C(=O)O)CC[C@]3(C)C(=CC[C@@H]4[C@@]5(C)C[C@@H](O)[C@H](O)[C@@](C)(CO)[C@@H]5CC[C@]43C)[C@@H]2C1` yielded an MIC in experiment [2] above 128 µg/mL.

Regarding `C[C@H]1[C@H](C)CC[C@]2(C)CC[C@]3(C)C(=CC[C@@H]4[C@@]5(C)CC[C@@H](O)C(C)(C)[C@@H]5CC[C@]43C)[C@H]12`, the minimal inhibitory concentration (MIC) in experiment [2] is above 128 µg/mL.

The compound `C=C[C@@]1(C)C=C2CC[C@@H]3[C@@](C)(CCC(=O)[C@@]3(C)CO)[C@H]2C[C@H]1O` [LECHERONOL B] had a minimal inhibitory concentration (MIC) in experiment [2] of 128 µg/mL (≈ 402 µM).

In the experiment on Vero, `CC1(C)CC[C@]2(C)CC[C@]3(C)C(=CC[C@@H]4[C@@]5(C)CC[C@@H](O)C(C)(C)[C@@H]5CC[C@]43C)[C@@H]2C1` showed an IC50 of 127 µg/mL (≈ 298 µM). The Ratio in experiment [1] is listed as 10.4. Moreover, in experiment [2], the minimal inhibitory concentration (MIC) was determined as 12.2 µg/mL (≈ 28.6 µM).

Consider `CC1(C)CC[C@]2(C)CC[C@]3(C)C(=CC[C@@H]4[C@@]5(C)CC[C@H](O)C(C)(C)[C@@H]5CC[C@]43C)[C@@H]2C1` [beta-AMYRIN], for which the minimum inhibitory concentration (MIC) in experiment [2] was found to be 64 µg/mL (≈ 150 µM).

Compound `O=c1c(O[C@@H]2O[C@H](CO)[C@@H](O)[C@H](O)[C@H]2O)c(-c2ccc(O)c(O)c2)oc2cc(O)cc(O)c12` [ISOQUERCETIN] had an MIC in experiment [2] of 94 µg/mL (≈ 202 µM).

On to `O=C(c1c(O)cc(O)cc1O)[C@H](O)[C@H](O)c1cc(O)c(O)c(O)c1`, for which the minimal inhibitory concentration (MIC) in experiment [2] was above 128 µg/mL.

`CC(C)CCC[C@@H](C)[C@H]1CC[C@@]2(C)[C@@H]3CC[C@H]4C(C)(C)[C@@H](O)CC[C@@]45C[C@@]35CC[C@]12C` [CYCLOARTANOL]: in the experiment with Vero, the midpoint of inhibition, the IC50, lay at 102 µg/mL (≈ 239 µM). For the same compound, the Ratio in experiment [1] worked out at 12.8. Further, the MIC in experiment [2] worked out at 8 µg/mL (≈ 18.7 µM).

`C=C(C)[C@@H]1CC[C@]2(C)CC[C@]3(C)[C@H](CC[C@@H]4[C@@]5(C)CC[C@H](O)C(C)(C)[C@@H]5CC[C@]43C)[C@@H]12` [LUPEOL] had an MIC in experiment [2] above 128 µg/mL.

For the compound `CO[C@H]1/C=C/O[C@@]2(C)Oc3c(C)c(O)c4c(O)c(c(/C=N/N5CCN(C)CC5)c(O)c4c3C2=O)NC(=O)/C(C)=C\C=C\[C@H](C)[C@H](O)[C@@H](C)[C@@H](O)[C@@H](C)[C@H](OC(C)=O)[C@@H]1C` [RIFAMPIN], in experiment [2], inhibition of growth (MIC) required 0.06 µg/mL (≈ 0.0729 µM).

As for `C=C(C)[C@@H]1CC[C@]2(C)CC[C@]3(C)[C@H](CC[C@@H]4[C@@]5(C)CC[C@@H](O)C(C)(C)[C@@H]5CC[C@]43C)[C@@H]12`, the IC50 in the experiment with Vero is 127 µg/mL (≈ 298 µM). In addition, in experiment [1], the Ratio is given as 10.4. For the same compound, it took 13.4 µg/mL (≈ 31.4 µM) to inhibit growth in experiment [2] (MIC).

As to `O=c1c(O[C@@H]2O[C@H](CO)[C@@H](O)[C@H](O)[C@H]2O)c(-c2ccc(O)cc2)oc2cc(O)cc(O)c12` [ASTRAGALIN], the minimum inhibitory concentration (MIC) in experiment [2] is above 128 µg/mL.

`CCCCCCCCCCCC(=O)O[C@H]1CC[C@]23C[C@]24CC[C@]2(C)[C@@H]([C@H](C)C/C=C/C(C)(C)O)CC[C@@]2(C)[C@@H]4CC[C@H]3C1(C)C` displayed an MIC in experiment [2] above 128 µg/mL.
